The results in this text go back to ChEMBL document CHEMBL2321694, “Novel 3-hydroxy vinylboronates influence sphingolipid metabolism, cause apoptosis in Jurkat cells and prevent tumor development in nude mice” (Bioorg Med Chem Lett, 2013).

Activity calls are given as the source filed them. The rule behind the calls is not given here.

A word on the IC50: it is the concentration that inhibits the measured activity by half.

In data set [1] the test system is HT-29. Description: Cytotoxicity against human HT-29 cells assessed as cell survival after 72 hrs by MTT assay. It is filed as functional, cell-based. Put shortly: (§1)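 Cells at 1 × 10^6 cells/ml were plated in RPMI 1640 without FCS; adherent lines (HT-29, ARH-77, Melanoma-624) were left overnight to attach first. Compound was added and MTT read after 72 h incubation at 37 °C, 5% CO2; IC50 derived.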
(Tetrazolium assays rely on reduction of a dye to a coloured formazan, in cell work by metabolically active cells.)

Another data set relates to ARH-77. Description: Cytotoxicity against human ARH77 cells assessed as cell survival after 72 hrs by MTT assay. It is filed as functional, cell-based. The method in brief: as §1
Data set [2] concerns Jurkat. Description: Cytotoxicity against human Jurkat cells assessed as cell survival after 72 hrs by MTT assay. It is filed as functional, cell-based. Put shortly:
as §1

For data set [3], the system named is Jurkat. Description: Induction of apoptosis in human Jurkat cells assessed as increase in apoptotic cells at 100 uM after 24 hrs by annexin V-propidium iodide staining-based FACS flow cytometric analysis (reference value: 11.99%). It is filed as functional. Background: Flow cytometry measures light scatter and fluorescence of single cells or particles in a stream.

Data set [4] relates to Jurkat. Description: Cell cycle arrest at human Jurkat cells assessed as accumulation at sub G1 phase at 100 uM after 24 hrs by propidium iodide staining-based FACS flow cytometric analysis relative to control. It is filed as functional. Put shortly:
(§2)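 Jurkat cells at 1 × 10^6 cells/ml were exposed to compound or vehicle (0.2% DMSO) for 24 h. They were then fixed in cold 70% ethanol, and RNAse (50 μg/ml) and PI were added in PBS. Cell-cycle distribution, including sub-G1, was read by flow cytometry. Data are mean ± s.d., with t test versus naïve control.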

The subject of data set [5] is Jurkat. Description: Cytotoxicity against human Jurkat cells assessed as cell survival after 72 hrs by MTT assay in presence of 10% FCS. It is filed as functional, cell-based. Put shortly:
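Jurkat MTT viability run in RPMI 1640 with 10% FCS, 72 h incubation with compound at 37 °C, 5% CO2; IC50 derived.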

Data set [6] relates to Jurkat. Description: Cell cycle arrest at human Jurkat cells assessed as accumulation at sub G1 phase at 20 to 50 uM after 24 hrs by propidium iodide staining-based FACS flow cytometric analysis. It is filed as functional. The note with it: 100 uM, in the assay text read “100 uM” for “20 to 50 uM”. The method in brief: as §2
Data set [7] concerns HT-29. Description: Antitumor activity against human HT-29 cells xenografted in nude mouse assessed as tumor growth inhibition at 50 mg/kg, ip measured up to day 33. It is filed as functional, organism-based. More on the design: dose 50 mg/kg.
Data set [8] can be described thus: Cytotoxicity against human Melanoma-624 cells assessed as cell survival after 72 hrs by MTT assay. To be noted: Homo sapiens, 624, 72 h. It is filed as functional, cell-based. The method in brief: as §1
In data set [9] the test system is HT-29. Description: Antitumor activity against human HT-29 cells xenografted in nude mouse assessed as tumor growth inhibition at 50 mg/kg, ip measured after 33 days. It is filed as functional, organism-based. On the set-up: dose 50 mg/kg. The method in brief: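 Female nude mice 5–6 weeks old (SPF, ~22 °C, 12-h light–dark) injected sc with 1 × 10^6 HT-29 cells, randomized same day to 50 mg/kg (n=5) or vehicle cremophor/ethanol/water (10:10:80) (n=6). Once-daily ip injections for 3 weeks (15 injections), then 4 weeks follow-up; read-out was percentage of tumor-free mice over time.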
(A xenograft is tissue or cells of one species grown in another, often human tumour cells in immunodeficient mice.)

A further data set has as its system Mus musculus. Description: Toxicity in nude mouse xenografted with human HT-29 cells assessed as adverse effect at 50 mg/kg, ip up to day 50. It is filed as organism-based. On the set-up: dose 50 mg/kg, route intraperitoneal. The note with it: in vivo. Put shortly: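 HT-29 xenograft (1 × 10^6 cells sc) in female nude mice dosed ip once daily for 3 weeks (15 injections) in cremophor/ethanol/water (10:10:80), followed to day 50; general health checked daily by weighing and clinical examination.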

Data set [10] concerns Jurkat. Description: Reduction of sphingomyelin synthesis in fluorescent Bodipy-12-ceramide-treated human Jurkat cells administered 30 mins prior to Bodipy-12-ceramide addition measured after 72 hrs by HPLC analysis in presence of 10% FCS. It is filed as functional, cell-based. The method in brief:
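Jurkat cells (0.75 × 10^6 cells/ml) in medium with 10% FCS received compound or vehicle (0.1% DMSO); 30 min later 0.25 μM Bodipy-12-ceramide was added. After 72 h, lipids were extracted with dichloromethane/methanol, and ceramide and sphingomyelin percentages were quantified by C18 HPLC with fluorescence detection (Ex 505, Em 530 nm). Mean ± s.d., t test versus vehicle.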

The mark [11] stands for this setting: Homo sapiens, HT-29, 72 h, read-out: IC50.
Where [12] appears, read: Homo sapiens, ARH-77, 72 h, read-out: IC50.

Take `CCC/C(=C\B1OC(C)(C)C(C)(C)O1)C(O)c1ccccc1` (stereo unspecified): the IC50 is above 100 µM in the data set on HT-29 [1] (setting [11]) and “Not Active” in the data set on ARH-77 (arh-77).
Consider `CCCCC/C(=C\B1OC(C)(C)C(C)(C)O1)C(O)(c1ccccc1)C1CC1` (stereo unspecified), for which the IC50 entry with HT-29 [1] (ht-29) is “Not Active”; in the data set with ARH-77 (setting [12]) it was 10.4 µM.
Turning to `CCCCCCCC/C(=C\B1OC(C)(C)C(C)(C)O1)C(O)(c1ccccc1)C1CC1` (stereo unspecified), the IC50 turned out to be 16.3 µM in the data set with Jurkat [2]; 84 µM in the data set on Jurkat [5]; 18.3 µM with HT-29 [1] (setting [11]); 32.3 µM in [8]; 6.36 µM in the data set on ARH-77 (setting [12]). Moreover, the results for the Activity with Jurkat [3], in the data set on Mus musculus and in the data set on Jurkat [10] were 15.22%, “Non-toxic” and “Dose-dependent effect”, respectively. Further, the “fold change (FC)” value in the data set on Jurkat [4] was above 2. The result in the data set with Jurkat [6] was Active. In the data set on HT-29 [7], the TGI result is “Active”. In addition, in the data set on HT-29 [9], the TGI entry is “inactive”.
On to `CCCCC(C)(O)/C(=C/B1OC(C)(C)C(C)(C)O1)CCC` (stereo unspecified), for which the IC50 with HT-29 [1] (setting [11]) is 69.6 µM; in the data set with ARH-77 (setting [12]), 54.6 µM.
For `CCC/C(=C\B1OC(C)(C)C(C)(C)O1)C(O)(c1ccccc1)C1CC1` (stereo unspecified) the same measures were 83.9 µM and 55.2 µM.
As for `CCCCCCCC/C(=C\B1OC(C)(C)C(C)(C)O1)C(C)(O)CCCCCC` (stereo unspecified), the IC50 is above 100 µM with HT-29 [1] (setting [11]) and 79.1 µM with ARH-77 (setting [12]).
For `CCC/C(=C\B1OC(C)(C)C(C)(C)O1)C1(O)CCCc2ccccc21` (stereo unspecified) the same measures were 86.8 µM and 64.9 µM.
As for `CCCCCCC(C)(O)/C(=C/B1OC(C)(C)C(C)(C)O1)CCC` (stereo unspecified), the IC50 with HT-29 [1] (setting [11]) was 57.2 µM; with ARH-77 (setting [12]) it was 33.9 µM.
